# Results gathered from unrelated publications.
# Lines come from different studies, so protocols differ.
# Organism: Staphylococcus epidermidis
Structure (SMILES),read-out,method,strain,tested at,time,measurement,result
N#CC(=Cc1cn(-c2ccccc2)nc1-c1ccccc1)C1=NC(=O)CS1,microbial killing,broth dilution,,,,MBC,0.5 µg/mL
O=C(O)CN1C(=O)/C(=C/c2ccc(-c3ccc(N(c4ccccc4)c4ccccc4)cc3)c3ccccc23)SC1=S,microbial killing,broth dilution,ATCC12228,,,MBC,1000 µg/mL
O=C(O)c1cn(C2CC2)c2cc(N3CCNCC3)c(F)cc2c1=O,microbial growth,,DSM28765,,,MIC,0.25 µg/mL
O=[N+]([O-])c1ccc(-c2nc3cccc(O)c3[nH]2)o1,microbial killing,,,,,MBC,1 µg/mL
CCOC(=O)c1c(N)csc1-c1cn(-c2ccccc2)nc1-c1ccc(C)cc1,microbial killing,broth dilution,,,,MBC,0.125 µg/mL
O=S(=O)(O)c1cc(O)c(N=Nc2ccc3ccccc3c2O)c2ccccc12,microbial growth,broth dilution,,,24 h,MIC50,63 µM
O=C1NC(=S)N/C1=C\c1ccc(-c2ccc(N(c3ccccc3)c3ccccc3)cc2)cc1,microbial growth,broth dilution,ATCC12228,,,MIC,> 1000 µg/mL
CC1(C)S[C@@H]2[C@H](NC(=O)[C@H](N)c3ccccc3)C(=O)N2[C@H]1C(=O)O,microbial growth,agar dilution,ATCC12228,26.93 µM,,inhibition,100%
CC(C)Oc1c(NC(=O)c2ccc(NC(=O)c3ccc(NC(=O)[C@H](CC(N)=O)NC(=O)c4ccc(NC(=O)c5ccc(C#N)cn5)cc4)cc3)c(OC(C)C)c2O)ccc(C(=O)O)c1O,microbial growth,,DSM28765,,,MIC,≤ 0.03 µg/mL
O=C1NC(=S)S/C1=C\c1ccc(-c2ccc(N(c3ccccc3)c3ccccc3)cc2)c2ccccc12,microbial growth,broth dilution,ATCC12228,,,MIC,1000 µg/mL
CC(C)Oc1c(NC(=O)c2ccc(NC(=O)[C@H](CC(N)=O)NC(=O)c3ccc(NC(=O)c4ccc(C#N)cc4)cc3)cc2)ccc(C(=O)Nc2ccc(C(=O)O)cc2)c1O,microbial growth,,DSM28765,,,MIC,≤ 0.03 µg/mL
O=C(O)CN1C(=O)/C(=C/c2c3ccccc3c(-c3ccc(N(c4ccccc4)c4ccccc4)cc3)c3ccccc23)SC1=S,microbial killing,broth dilution,ATCC12228,,,MBC,> 1000 µg/mL
CN(C)[C@@H]1C(O)=C(C(N)=O)C(=O)[C@@]2(O)C(O)=C3C(=O)c4c(O)cccc4[C@@](C)(O)[C@H]3C[C@@H]12,microbial growth,broth dilution,12228,,,MIC,100 µM
O=[N+]([O-])c1ccc2c(N=Nc3c(O)ccc4ccccc34)c(O)cc(S(=O)(=O)O)c2c1,microbial growth,broth dilution,,,24 h,MIC50,250 µM
